According to ChEMBL document CHEMBL4138310 (J Med Chem, 2018):

Key:
[1] = test system: Human immunodeficiency virus 1; test: Antiviral activity against wild-type HIV1 3B infected in human MT4 cells assessed as inhibition of virus-induced cytopathic effect after 5 days in presence of 50 % of human serum by MTT assay; format: functional, organism-based; conditions: Human immunodeficiency virus 1, 3B, MT4, 120 h
[2] = test system: Human immunodeficiency virus 1; test: Ratio of EC50 for wild-type HIV1 3B infected in human MT4 in presence of 50% of huma serum to EC50 for wild-type HIV-1 3B infected in human MT4 in absence of human serum; format: functional
[3] = biological target: Protease (Human immunodeficiency virus 1) (UniProt Q9YQ12); test: Inhibition of recombinant HIV1 protease at 1 nM using H-Lys-Ala-Arg-Val-Tyr-Phe(p-NO2)-Glu-Ala-Nle-NH2 as substrate preincubated for 5 mins followed by substrate addition measured after 3 hrs by fluorescence-based assay
Procedure, shortened: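 Recombinant HIV-1 protease (40 ng/mL stock in pH 5.0 acetate/EDTA/NaCl/2-mercaptoethanol/NP-40/glycerol) mixed with inhibitor (10 nM solution in DMSO) in 200 mM MES-NaOH pH 5.5 with 2 mM DTT, 2 mM EDTA and 1 M NaCl. Preincubated 5 min at 37 °C, then 1.0 mM substrate solution added and incubated 3 h at 37 °C. Stopped with 1 N HCl. The Lys-Ala-Arg-Val-Tyr-OH product was quantified by RP-HPLC with fluorescence (Ex 275, Em 305 nm). Single determination.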

[4] = test system: Human immunodeficiency virus 1; test: Antiviral activity against wild-type HIV1 3B infected in human MT4 cells assessed as inhibition of virus-induced cytopathic effect after 5 days in absence of human serum by MTT assay; format: functional, organism-based; conditions: Human immunodeficiency virus 1, 3B, MT4, 120 h
[5] = test system: Human immunodeficiency virus 1; test: Antiviral activity against wild-type HIV1 pNL4-3 infected in human MT4 cells assessed as inhibition of virus-induced cytopathic effect after 5 days in absence of human serum by MTT assay; format: functional, organism-based; conditions: Human immunodeficiency virus 1, pNL4-3, MT4, 120 h
Procedure, shortened: (§1)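 MT-4 cells inoculated with HIV-1 pNL4-3, then given an equal volume of compound at several concentrations in 1% DMSO solution with 10% FBS. Incubated 5 days at 37 °C in CO2, in triplicate. MTT read by optical density, percent reduction of cytopathic effect calculated, and EC50 fitted to the median-effect equation. Values averaged over n = 3; the 50% human serum condition was run alongside.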

[6] = Ratio of EC50 for inhibition of protease L10F/V32I/M46I/I47V/Q58E/I84V mutant in HIV1 A17 infected in human MT4 cells to EC50 for wild-type HIV-1 pNL4-3 infected in human MT4 cells; format: functional, Human immunodeficiency virus 1
Procedure, shortened: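 Ratio of EC50 values from MT-4 cytopathic-effect MTT assays (5 days, 37 °C, triplicate, median-effect fit). Numerator is LPV-resistant strain A1711, denominator is wild-type HIV-1 pNL4-3.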

[7] = test system: Human immunodeficiency virus 1; test: Antiviral activity against wild-type HIV1 pNL4-3 infected in human MT4 cells assessed as inhibition of virus-induced cytopathic effect after 5 days in presence of 50 % of human serum by MTT assay; format: functional, organism-based; conditions: Human immunodeficiency virus 1, pNL4-3, MT4, 120 h; procedure, shortened: as §1
[8] = test system: Human immunodeficiency virus 1; test: Ratio of EC50 for wild-type HIV1 pNL4-3 infected in human MT4 in presence of 50% of human serum to EC50 for wild-type HIV-1 pNL4-3 infected in human MT4 in absence of human serum; format: functional
Procedure, shortened: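 Serum binding effect calculated as the pNL4-3 EC50 in 50% human serum divided by the EC50 in 0% serum, using MT-4 cytopathic-effect MTT assays run for 5 days at 37 °C.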

[9] = Cytotoxicity against human MT4 cells after 5 days by MTT assay; format: cell-based; conditions: read-out: TD50
Procedure, shortened: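 Uninfected MT-4 cells given compound at several concentrations in 1% DMSO solution with 10% FBS. Incubated 5 days at 37 °C in CO2, in triplicate. Viability read by MTT optical density, with TD50 taken as the cytotoxic measure.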

[10] = Ratio of EC50 for inhibition of HIV1 A17 protease L10F/V32I/M46I/I47V/Q58E/I84V mutant infected in human MT4 cells to EC50 for wild-type HIV-1 3B infected in human MT4 cells; format: functional, Human immunodeficiency virus 1
[11] = test system: Human immunodeficiency virus 1; test: Antiviral activity against wild-type HIV1 3B infected in human MT4 cells assessed as inhibition of virus-induced cytopathic effect after 5 days by MTT assay; format: functional, organism-based; conditions: Human immunodeficiency virus 1, 3B, MT4, 120 h
[12] = test system: Human immunodeficiency virus 1; test: Antiviral activity against wild-type HIV1 pNL4-3 infected in CMVdeltaR8.91 transfected 293T cells after 48 hrs by lentiviral vector-based luciferase reporter gene assay; format: functional, organism-based; conditions: Human immunodeficiency virus 1, pNL4-3, HEK-293T
Procedure, shortened: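 pNL4-3-based luciferase reporter lentiviral vector made by transfecting 293T cells with pCMV-ΔR8.91 (wild-type or V32I/L33F/I54M/V82I or V32I/L33F/I54M/I84V protease) plus luciferase transfer and envelope plasmids, with or without inhibitor. After 48 h, fresh 293T cells infected with vector. IC50 for suppression of luciferase transduction taken from dose-response curve.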

[13] = test system: Human immunodeficiency virus 1; test: Ratio of EC50 for wild-type HIV1 3B infected in human MT4 in presence of 50% of huma serum to EC50 for wild-type HIV-1 pNL4-3 infected in human MT4 in absence of human serum; format: functional
Procedure, shortened: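 Serum binding effect: EC50 measured with 50% human serum divided by EC50 measured without serum. Each EC50 came from protection of MT-4 cells from HIV-induced cytopathic effect. Infected cells were exposed to several compound concentrations in 1% DMSO with 10% FBS for 5 days at 37 °C in triplicate, read by MTT optical density, and fitted to a median-effect equation.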

Row | inhibition [3] [%] | Compound | EC50 [5] [nM] | EC50 [7] [nM] | Ratio EC50 [8] | other results
1 | 14 | CSC[C@H](NC(=O)COc1cccc2cnccc12)C(=O)N[C@@H](Cc1ccccc1)[C@H](O)C(=O)N1CSC[C@H]1C(=O)NC(C)(C)C | – | – | – | EC50 [1]: 2880 nM; Ratio EC50 [2]: 16; EC50 [4]: 176 nM
2 | 98 | Cc1cccc(C)c1CNC(=O)[C@H]1N(C(=O)[C@@H](O)[C@H](Cc2ccccc2)NC(=O)[C@@H](NC(=O)c2cc(=O)c3ccccc3o2)[C@H]2CCOC2)CSC1(C)C | 5 | 115 | 23 | –
3 | 98 | Cc1cccc(C)c1CNC(=O)[C@H]1N(C(=O)[C@@H](O)[C@H](Cc2ccccc2)NC(=O)[C@@H](NC(=O)COc2cccc3cnccc23)[C@H]2CCOC2)CSC1(C)C | 60 | 143 | 2.4 | –
4 | 96 | Cc1ccccc1CNC(=O)[C@H]1N(C(=O)[C@@H](O)[C@H](Cc2ccccc2)NC(=O)[C@@H](NC(=O)c2ccc3ccccc3n2)[C@H]2CCOC2)CSC1(C)C | < 3 | 411 | >137 | –
5 | 93 | CN(C)c1cccc(OCC(=O)N[C@H](C(=O)N[C@@H](Cc2ccccc2)[C@H](O)C(=O)N2CSC(C)(C)[C@H]2C(=O)NC2CCCC2)[C@H]2CCOC2)c1 | 10 | 103 | 10 | –
6 | 94 | CN(C)c1cccc(OCC(=O)N[C@H](C(=O)N[C@@H](Cc2ccccc2)[C@H](O)C(=O)N2CSC(C)(C)[C@H]2C(=O)NC/C=C\CO)[C@H]2CCOC2)c1 | 567 | 2050 | 3.6 | –
7 | 97 | Cc1ccccc1CNC(=O)[C@H]1N(C(=O)[C@@H](O)[C@H](Cc2ccccc2)NC(=O)[C@@H](NC(=O)COc2cccc3cnccc23)[C@H]2CCOC2)CSC1(C)C | 21 | 4350 | 207 | –
8 | 97 | C=C(C)CNC(=O)[C@H]1N(C(=O)[C@@H](O)[C@H](Cc2ccccc2)NC(=O)[C@@H](NC(=O)COc2cccc(N(C)C)c2)[C@H]2CCOC2)CSC1(C)C | 7 | 49 | 7 | –
9 | 95 | C=CCNC(=O)[C@H]1N(C(=O)[C@@H](O)[C@H](Cc2ccccc2)NC(=O)[C@@H](NC(=O)COc2cccc(N(C)C)c2)[C@H]2CCOC2)CSC1(C)C | 8 | 190 | 24 | –
10 | 97 | CN(C)c1cccc(OCC(=O)N[C@H](C(=O)N[C@@H](Cc2ccccc2)[C@H](O)C(=O)N2CSC(C)(C)[C@H]2C(=O)N[C@H]2CCc3ccccc32)[C@H]2CCOC2)c1 | 5 | 30 | 6 | –
11 | 86 | Cc1ccccc1CNC(=O)[C@H]1N(C(=O)[C@@H](O)[C@H](Cc2ccccc2)NC(=O)[C@@H](NC(=O)c2cnc3ccccc3n2)[C@@H]2CCOC2)CSC1(C)C | 12 | 131 | 11 | –
12 | 95 | CN(C)c1cccc(OCC(=O)N[C@H](C(=O)N[C@@H](Cc2ccccc2)[C@H](O)C(=O)N2CSC(C)(C)[C@H]2C(=O)N[C@H]2c3ccccc3C[C@H]2O)[C@H]2CCOC2)c1 | 4 | 79 | 20 | –
13 | 69 | Cc1ccccc1CNC(=O)[C@H]1N(C(=O)[C@@H](O)[C@H](Cc2ccccc2)NC(=O)[C@@H](NC(=O)c2ccc3ccccc3n2)[C@@H]2CCOC2)CSC1(C)C | 26 | 602 | 23 | –

More lines, now with the values behind:

Row | Compound | inhibition [3] [%] | EC50 [5] [nM] | EC50 [7] [nM] | Ratio EC50 [8] | other results
14 | COc1cccc2cc(C(=O)N[C@@H](CC(N)=O)C(=O)N[C@@H](Cc3ccccc3)[C@H](O)C(=O)N3CSC(C)(C)[C@H]3C(=O)NCc3c(C)cccc3C)oc12 | 96 | 60 | – | – | Ratio EC50 [6]: 1.4
15 | Cc1cccc(C)c1CNC(=O)[C@H]1N(C(=O)[C@@H](O)[C@H](Cc2ccccc2)NC(=O)[C@@H](NC(=O)COc2cccc(N(C)C)c2)[C@H]2CCOC2)CSC1(C)C | 97 | < 3 | 15 | >5 | CC50 at 120 h [9]: 60000 nM; Ratio EC50 [6]: >55
16 | Cc1cccc(C)c1CNC(=O)[C@H]1N(C(=O)[C@@H](O)[C@H](Cc2ccccc2)NC(=O)[C@@H](NC(=O)c2cc3ccccc3o2)[C@H]2CCOC2)CSC1(C)C | 97 | 12 | 90 | 7.5 | CC50 at 120 h [9]: 38000 nM; Ratio EC50 [6]: 57
17 | COc1cccc2cc(C(=O)N[C@H](C(=O)N[C@@H](Cc3ccccc3)[C@H](O)C(=O)N3CSC(C)(C)[C@H]3C(=O)NCc3c(C)cccc3C)C(C)C)oc12 | 95 | – | – | – | Ratio EC50 [10]: >103; EC50 [11]: < 3 nM
18 | CC(C)CN(C[C@@H](O)[C@H](Cc1ccccc1)NC(=O)O[C@H]1CO[C@H]2OCC[C@H]21)S(=O)(=O)c1ccc(N)cc1 | – | – | – | – | EC50 [12]: 0.82 nM
19 | Cc1cccc(C)c1CNC(=O)[C@H]1N(C(=O)[C@@H](O)[C@H](Cc2ccccc2)NC(=O)[C@@H](NC(=O)c2cc3ccccc3o2)C(C)C)CSC1(C)C | 93 | – | – | – | Ratio EC50 [10]: 61; EC50 [11]: 18 nM
20 | Cc1ccccc1CNC(=O)[C@H]1N(C(=O)[C@@H](O)[C@H](Cc2ccccc2)NC(=O)[C@@H](NC(=O)c2cnc3ccccc3n2)[C@H]2CCOC2)CSC1(C)C | 97 | 4 | 84 | 21 | CC50 at 120 h [9]: 10000 nM; Ratio EC50 [6]: 24
21 | Cc1ccccc1CNC(=O)[C@H]1N(C(=O)[C@@H](O)[C@H](Cc2ccccc2)NC(=O)c2cccc(O)c2C)CSC1(C)C | 48 | 60 | – | – | Ratio EC50 [13]: 2; CC50 at 120 h [9]: 23000 nM; EC50 [1]: 114 nM; Ratio EC50 [6]: 46
22 | Cc1cccc(C)c1OCC(=O)N[C@@H](Cc1ccccc1)[C@@H](O)C[C@H](Cc1ccccc1)NC(=O)[C@H](C(C)C)N1CCCNC1=O [LOPINAVIR] | – | – | – | – | CC50 at 120 h [9]: > 10000 nM
23 | Cc1cccc(C)c1CNC(=O)[C@H]1N(C(=O)[C@@H](O)[C@H](Cc2ccccc2)NC(=O)[C@H](CC(N)=O)NC(=O)c2cc3ccccc3o2)CSC1(C)C | 97 | – | – | – | Ratio EC50 [10]: 1.6; EC50 [11]: 38 nM
24 | Cc1cccc(C)c1CNC(=O)[C@H]1N(C(=O)[C@@H](O)[C@H](Cc2ccccc2)NC(=O)[C@@H](NC(=O)COc2cccc(Nc3ccccc3)c2)[C@H]2CCOC2)CSC1(C)C | 93 | 5 | 103 | 21 | CC50 at 120 h [9]: 39000 nM; Ratio EC50 [6]: 45
